Assay results from ChEMBL document CHEMBL2321845, “Discovery of 4-Aryl-2-benzoyl-imidazoles as tubulin polymerization inhibitor with potent antiproliferative properties” (J Med Chem, 2013).
Each block holds one molecule with its values, some of them ahead of it. The source made the active and inactive calls. The calls are words filed in the database; no cut-off is given here.

Legend:
A-375 = test: Cytotoxicity against human A375 cells assessed as growth inhibition after 48 hrs by SRB assay; format: functional, cell-based; details: A-375, 48 h
Outline: (§1)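 Melanoma cells from ATCC, grown in DMEM with 10% FBS at 37°C under 5% CO2. Seeded at 1000–5000 cells/well according to growth rate and exposed to a range of compound concentrations for 48 h, in three to five replicates. Cells were fixed with 10% TCA, stained with 0.4% SRB and read at 540 nm.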

[1] = Resistance index, ratio of IC50 for human MDA-MB-435/LCC6 MDR1 cells to IC50 for human MDA-MB-435 cells; format: functional
[2] = Cytotoxicity against human WM164 cells assessed as growth inhibition after 48 hrs by SRB assay; format: functional, cell-based; details: WM164, 48 h
Outline: as §1, with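 “nm. IC50 (50% growth inhibition versus untreated control) was taken from nonlinear regression of % survival against concentration.” for “nm.”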

Tubulin (Sus scrofa) = Tubulin (Sus scrofa) (UniProt P02554+P02550); test: Inhibition of pig brain tubulin polymerization measured every 1 min for 40 mins by microplate reader analysis
Chain of Tubulin (Sus scrofa) (P02550 whole entry, looked up): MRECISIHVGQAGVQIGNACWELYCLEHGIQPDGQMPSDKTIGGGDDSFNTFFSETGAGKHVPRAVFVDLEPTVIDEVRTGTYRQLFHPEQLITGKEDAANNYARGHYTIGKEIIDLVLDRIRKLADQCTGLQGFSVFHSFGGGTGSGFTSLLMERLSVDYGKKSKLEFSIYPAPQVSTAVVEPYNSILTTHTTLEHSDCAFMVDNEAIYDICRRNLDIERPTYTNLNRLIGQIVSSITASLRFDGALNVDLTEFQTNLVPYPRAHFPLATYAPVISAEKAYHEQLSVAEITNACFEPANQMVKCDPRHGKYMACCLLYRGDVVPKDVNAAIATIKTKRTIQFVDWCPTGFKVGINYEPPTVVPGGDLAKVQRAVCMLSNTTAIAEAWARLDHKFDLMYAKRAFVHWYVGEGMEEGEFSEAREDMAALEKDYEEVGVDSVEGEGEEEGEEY
Chain of Tubulin (Sus scrofa) (P02554 whole entry, looked up): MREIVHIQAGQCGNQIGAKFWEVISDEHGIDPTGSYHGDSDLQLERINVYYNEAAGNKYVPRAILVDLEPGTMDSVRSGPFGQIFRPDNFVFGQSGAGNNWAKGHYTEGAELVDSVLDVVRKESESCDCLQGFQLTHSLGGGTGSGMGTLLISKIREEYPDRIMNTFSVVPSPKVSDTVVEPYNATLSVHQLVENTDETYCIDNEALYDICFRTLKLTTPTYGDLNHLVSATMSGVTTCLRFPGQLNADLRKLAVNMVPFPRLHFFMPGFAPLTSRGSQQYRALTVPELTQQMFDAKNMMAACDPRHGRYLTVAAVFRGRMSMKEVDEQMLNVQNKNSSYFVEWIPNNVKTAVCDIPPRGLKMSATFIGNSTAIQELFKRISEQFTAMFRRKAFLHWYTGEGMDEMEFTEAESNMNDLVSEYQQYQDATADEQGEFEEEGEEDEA
Outline: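 Polymerization was followed with a fluorescence-enhanced tubulin polymerization assay kit.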

MDA-MB-435 = test: Cytotoxicity against human MDA-MB-435 cells assessed as growth inhibition after 48 hrs by SRB assay; format: functional, cell-based; details: MDA-MB-435, 48 h
Bos taurus = species on record: Bos taurus; test: Competitive binding affinity to bovine brain tubulin after 1 hr by mass spectrometry binding assay in presence of colchicine; format: tissue-based
LNCaP = test: Cytotoxicity against human LNCAP cells assessed as growth inhibition after 96 hrs by SRB assay; format: functional, cell-based
Outline: (§2)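 Plated at 1000–5000 cells/well depending on growth rate and treated with graded compound concentrations for 96 h, three to five replicates. Cell number was measured by SRB: 10% TCA fixation, 0.4% SRB staining, absorbance at 540 nm. IC50 relative to untreated control came from a nonlinear regression fit.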

PPC-1 = test: Cytotoxicity against human PPC1 cells assessed as growth inhibition after 96 hrs by SRB assay; format: functional, cell-based; details: PPC-1, 96 h; outline: as §2
DU-145 = test: Cytotoxicity against human DU145 cells assessed as growth inhibition after 96 hrs by SRB assay; format: functional, cell-based; details: Homo sapiens, DU-145, 96 h
PC-3 [3] = test: Cell cycle arrest in human PC3 cells assessed as accumulation at G2/M phase after 24 hrs by propidium iodide staining based FACS analysis (reference value: 18%); format: functional
[4] = Cytotoxicity against human MDA-MB-435/LCC6MDR1 cells assessed as growth inhibition after 48 hrs by SRB assay; format: functional, cell-based, MDA-MB-435/LCC6 MDR1; details: Homo sapiens, MDA-MB-435/LCC6 MDR1, 48 h
PC-3 [5] = test: Cytotoxicity against human PC3 cells assessed as growth inhibition after 96 hrs by SRB assay; format: functional, cell-based; details: PC-3, 96 h; outline: as §2

inhibition (Tubulin (Sus scrofa)): Active
Activity (Bos taurus): Active
Structure (SMILES): COc1cc(C(=O)c2nc(-c3ccccc3)c[nH]2)cc(OC)c1OC
IC50 (A-375): 9 nM
Ratio IC50 [1]: 0.5
IC50 [2]: 14 nM
IC50 (MDA-MB-435): 24 nM
IC50 (LNCaP): 6 nM
IC50 (PPC-1): 13 nM
IC50 (DU-145): 22 nM
Activity (PC-3 [3]): Dose-dependent effect
Activity (PC-3 [3]; record 2): <=70%
IC50 [4]: 11 nM
IC50 (PC-3 [5]): 14 nM

inhibition (Tubulin (Sus scrofa)): Active
Structure (SMILES): COc1cc(C(=O)c2nc(-c3ccccc3)cn2C)cc(OC)c1OC
IC50 (A-375): 9 nM
IC50 [2]: 33 nM
IC50 (MDA-MB-435): 16 nM
IC50 (PPC-1): 13 nM
IC50 (DU-145): 26 nM
Activity (PC-3 [3]): Dose-dependent effect
Activity (PC-3 [3]; record 2): <=70%
IC50 [4]: 18 nM
IC50 (PC-3 [5]): 16 nM

inhibition (Tubulin (Sus scrofa)): Dose-dependent effect
Activity (Bos taurus): inactive
Structure (SMILES): CC[C@]1(O)C[C@@H]2CN(CCc3c([nH]c4ccccc34)[C@@](C(=O)OC)(c3cc4c(cc3OC)N(C)[C@H]3[C@@](O)(C(=O)OC)[C@H](OC(C)=O)[C@]5(CC)C=CCN6CC[C@]43[C@@H]65)C2)C1

Structure (SMILES): COc1cc(C(=O)c2nc(-c3ccc(Br)cc3)c[nH]2)cc(OC)c1OC
IC50 (A-375): 29 nM
IC50 [2]: 31 nM
IC50 (MDA-MB-435): 58 nM
IC50 (LNCaP): 15 nM
IC50 (DU-145): 66 nM
Activity (PC-3 [3]): Dose-dependent effect
Activity (PC-3 [3]; record 2): <=70%
IC50 [4]: 43 nM
IC50 (PC-3 [5]): 33 nM

Activity (Bos taurus): Active
Structure (SMILES): COc1cc(C(=O)c2nc(-c3ccccc3)cn2-c2ccccn2)cc(OC)c1OC
IC50 (A-375): 14 nM
IC50 [2]: 6 nM
IC50 (MDA-MB-435): 11 nM
IC50 (LNCaP): 20 nM
IC50 (PPC-1): 8 nM
IC50 (DU-145): 37 nM
IC50 [4]: 15 nM

Structure (SMILES): CCn1cc(-c2ccccc2)nc1C(=O)c1cc(OC)c(OC)c(OC)c1
IC50 (A-375): 28 nM
IC50 [2]: 16 nM
IC50 (MDA-MB-435): 26 nM
IC50 (LNCaP): 29 nM
IC50 (DU-145): 66 nM
Activity (PC-3 [3]): Dose-dependent effect
Activity (PC-3 [3]; record 2): <=70%
IC50 [4]: 33 nM
IC50 (PC-3 [5]): 25 nM

Structure (SMILES): COc1cc(C(=O)c2nc(-c3ccc(C(F)(F)F)cc3)c[nH]2)cc(OC)c1OC
IC50 (A-375): 123 nM
Ratio IC50 [1]: 0.8
IC50 [2]: 143 nM
IC50 (MDA-MB-435): 120 nM
IC50 (LNCaP): 47 nM
IC50 (PPC-1): 74 nM
IC50 (DU-145): 210 nM
IC50 [4]: 175 nM
IC50 (PC-3 [5]): 93 nM
